According to ChEMBL document CHEMBL4814000, “Discovery of β-carboline-(phenylsulfonyl)furoxan hybrids as potential anti-breast cancer agents” (Bioorg Med Chem Lett, 2021):
The source made the active and inactive calls. The rule behind the calls is not given here.

Columns and labels:
[1] = system: MCF7; test: Antiproliferative activity against human MCF7 cells assessed as reduction in cell viability incubated for 72 hrs by CCK-8 assay; format: functional, cell-based; details: MCF7, 72 h
Outline: (§1)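 CCK-8 viability assay on MCF-7 or MDA-MB-231 cells after 72 h compound exposure; IC50 taken as half inhibitory concentration, reported as mean ± SD of three independent experiments.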

[2] = system: MDA-MB-231; test: Antiproliferative activity against human MDA-MB-231 cells assessed as reduction in cell viability incubated for 72 hrs by CCK-8 assay; format: functional, cell-based; details: MDA-MB-231, 72 h; outline: as §1
[3] = Nitric oxide releasing activity assessed as amount of NO release measured up to 24 hrs by Griess assay; format: functional; details: time hrs <=24
Outline: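 Griess assay measuring NO released by compounds in vitro over time; values are averages of three independent experiments.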

| Structure (SMILES) | IC50 [1] [µM] | IC50 [2] [µM] | Activity [3] |
| --- | --- | --- | --- |
| O=C(NCCCOc1no[n+]([O-])c1S(=O)(=O)c1ccccc1)c1cc2c(cn1)[nH]c1ccccc12 | 4.64 | 7.5 |  |
| O=C(OCC#CCOc1no[n+]([O-])c1S(=O)(=O)c1ccccc1)c1cc2c(cn1)[nH]c1ccccc12 | 5.27 | 5.89 |  |
| O=C(c1cc2c(cn1)[nH]c1ccccc12)N1CCN(CCOc2no[n+]([O-])c2S(=O)(=O)c2ccccc2)CC1 | 8.28 | 6.83 |  |
| COc1ccc(-c2nc(C(=O)NCC(C)Oc3no[n+]([O-])c3S(=O)(=O)c3ccccc3)cc3c2[nH]c2ccccc23)cc1 (centres undefined) | 1.56 | 2.27 | Active |
| COc1cccc2c1C(=O)c1c(O)c3c(c(O)c1C2=O)C[C@@](O)(C(=O)CO)C[C@@H]3O[C@H]1C[C@H](N)[C@H](O)[C@H](C)O1 [DOXORUBICIN] |  | 2.86 |  |
| COc1ccc(-c2nc(C(=O)OCCOCCOc3no[n+]([O-])c3S(=O)(=O)c3ccccc3)cc3c2[nH]c2ccccc23)cc1 | 3.92 | 2.53 |  |
| O=C(OCCOCCOc1no[n+]([O-])c1S(=O)(=O)c1ccccc1)c1cc2c(cn1)[nH]c1ccccc12 | 19 | 15.8 |  |
| Cc1nc(C(=O)OCCCOc2no[n+]([O-])c2S(=O)(=O)c2ccccc2)cc2c1[nH]c1ccccc12 | 4.88 | 2.24 |  |
| Cc1nc(C(=O)NCCCOc2no[n+]([O-])c2S(=O)(=O)c2ccccc2)cc2c1[nH]c1ccccc12 | 2.97 | 1.62 |  |
| O=C(OCCCOc1no[n+]([O-])c1S(=O)(=O)c1ccccc1)c1cc2c(cn1)[nH]c1ccccc12 | 4.64 | 7.96 |  |
| Cc1nc(C(=O)N2CCN(CCOc3no[n+]([O-])c3S(=O)(=O)c3ccccc3)CC2)cc2c1[nH]c1ccccc12 | 3.29 | 3.47 |  |
| O=C(OCCCCOc1no[n+]([O-])c1S(=O)(=O)c1ccccc1)c1cc2c(cn1)[nH]c1ccccc12 | 9.57 | 12.5 |  |
| Cc1nc(C(=O)NCC(C)Oc2no[n+]([O-])c2S(=O)(=O)c2ccccc2)cc2c1[nH]c1ccccc12 (centres undefined) | 3.8 | 2.2 |  |
| Cc1nc(C(=O)OCCCCOc2no[n+]([O-])c2S(=O)(=O)c2ccccc2)cc2c1[nH]c1ccccc12 | 4.28 | 4.54 |  |
| Cc1nc(C(=O)NCCOc2no[n+]([O-])c2S(=O)(=O)c2ccccc2)cc2c1[nH]c1ccccc12 | 4.96 | 3.84 |  |
| O=C(OCCCCCCOc1no[n+]([O-])c1S(=O)(=O)c1ccccc1)c1cc2c(cn1)[nH]c1ccccc12 | 13.7 | 8.87 |  |
| COc1ccc(-c2nc(C(=O)NCCOc3no[n+]([O-])c3S(=O)(=O)c3ccccc3)cc3c2[nH]c2ccccc23)cc1 | 1.45 | 0.87 | Active |
| COc1ccc(-c2nc(C(=O)OCC#CCOc3no[n+]([O-])c3S(=O)(=O)c3ccccc3)cc3c2[nH]c2ccccc23)cc1 | 2.35 | 1.16 |  |

| Structure (SMILES) | IC50 [1] [µM] | IC50 [2] [µM] | Activity [3] |
| --- | --- | --- | --- |
| COc1ccc(-c2nc(C(=O)OCCCOc3no[n+]([O-])c3S(=O)(=O)c3ccccc3)cc3c2[nH]c2ccccc23)cc1 | 3.49 | 2.86 |  |
| COc1ccc(-c2nc(C(=O)N3CCN(CCOc4no[n+]([O-])c4S(=O)(=O)c4ccccc4)CC3)cc3c2[nH]c2ccccc23)cc1 | 1.33 | 0.92 | Active |
| COc1ccc(-c2nc(C(=O)OCCCCOc3no[n+]([O-])c3S(=O)(=O)c3ccccc3)cc3c2[nH]c2ccccc23)cc1 | 2.92 | 4.26 |  |
| CC(CNC(=O)c1cc2c(cn1)[nH]c1ccccc12)Oc1no[n+]([O-])c1S(=O)(=O)c1ccccc1 (centres undefined) | 6.94 | 5.97 |  |
| COc1ccc(-c2nc(C(=O)OCCCCCCOc3no[n+]([O-])c3S(=O)(=O)c3ccccc3)cc3c2[nH]c2ccccc23)cc1 | 5.36 | 2.98 | Active |
| COc1ccc(-c2nc(C(=O)O)cc3c2[nH]c2ccccc23)cc1 | 14.3 | 12.6 |  |
| Cc1nc(C(=O)O)cc2c1[nH]c1ccccc12 [HARMAN-3-CARBOXYLIC ACID] | 19.2 | 22.6 |  |
| COc1ccc(-c2nc(C(=O)OCCOc3no[n+]([O-])c3S(=O)(=O)c3ccccc3)cc3c2[nH]c2ccccc23)cc1 | 4.8 | 3.59 | Active |
| O=S(=O)(c1ccccc1)c1no[n+]([O-])c1S(=O)(=O)c1ccccc1 | 3.92 | 4.84 |  |
| O=C(O)c1cc2c(cn1)[nH]c1ccccc12 | > 30 | > 30 |  |
| Cc1nc(C(=O)OCCOc2no[n+]([O-])c2S(=O)(=O)c2ccccc2)cc2c1[nH]c1ccccc12 | 4.58 | 7.46 |  |
| Cc1nc(C(=O)OCCOCCOc2no[n+]([O-])c2S(=O)(=O)c2ccccc2)cc2c1[nH]c1ccccc12 | 5.89 | 7.67 |  |
| Cc1nc(C(=O)OCCCCCCOc2no[n+]([O-])c2S(=O)(=O)c2ccccc2)cc2c1[nH]c1ccccc12 | 6.85 | 5.75 |  |
| O=C(OCCOc1no[n+]([O-])c1S(=O)(=O)c1ccccc1)c1cc2c(cn1)[nH]c1ccccc12 | 11.5 | 9.56 |  |
| O=C(NCCOc1no[n+]([O-])c1S(=O)(=O)c1ccccc1)c1cc2c(cn1)[nH]c1ccccc12 | 7.53 | 6.75 |  |
| Cc1nc(C(=O)OCC#CCOc2no[n+]([O-])c2S(=O)(=O)c2ccccc2)cc2c1[nH]c1ccccc12 | 8.86 | 6.91 |  |
| COc1ccc2c(c1)[nH]c1c(C)nccc12 [HARMINE] | 16.9 | 21.9 |  |
